Experiment [1] deals with T1, von Hippel-Lindau disease tumor suppressor/Mitogen-activated protein kinase kinase kinase 21 (Homo sapiens) (UniProt P40337+Q5TCX8). Briefly: PROTAC activity at VHL/MLK4 in human MDA-MB-468 cells assessed as protein degradation at 1 uM incubated for 24 hrs by immunoblot analysis. It is filed as cell-based. The method, boiled down:
(§1)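 Endogenous MLK1, MLK2 or MLK4 levels in MCF-7 and MDA-MB-468 cells. Cells were grown in high-glucose DMEM with 10% FBS, seeded at 100 000 cells/well and treated the next day for 24 h, with DMSO as control. Lysis was in RIPA with protease inhibitor, followed by 10% SDS-PAGE, nitrocellulose transfer and ECL immunoblot with GAPDH or β-actin as loading control.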
Background: Immunoblotting shows a protein as a band on a membrane.

Experiment [2] has as its target T1, von Hippel-Lindau disease tumor suppressor/Mitogen-activated protein kinase kinase kinase 21 (Homo sapiens). The experiment in a line: PROTAC activity at VHL/DOX-inducible MLK4 (unknown origin) overexpressed in human A-375 cells assessed as protein degradation at 0.1 to 5 uM incubated for 24 hrs by immunoblot analysis. The class given is cell-based. As to conditions: dose 0.1-5 µM. The essentials: (§2)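 A375 cells carried lentiviral DOX-inducible MLK1, MLK2 or MLK4 and were grown in RPMI-1640 with 10% FBS. Cells were seeded at 100 000/well and induced with 1 μg/mL DOX. After 24 h they were treated at 0.1–5 μM for 24 h, with DMSO as control. Levels were read by ECL immunoblot of RIPA lysates, with GAPDH or β-actin loading control.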

The target in experiment [3] is T2, von Hippel-Lindau disease tumor suppressor/Mitogen-activated protein kinase kinase kinase 11 (Homo sapiens, UniProt Q16584+P40337). The experiment in a line: PROTAC activity at VHL/MLK3 in human MCF7 cells assessed as decrease in JNK pathway at 1 uM measured after 24 hrs by immunoblot analysis. It is filed as cell-based.
The target in experiment [4] is von Hippel-Lindau disease tumor suppressor/Mitogen-activated protein kinase kinase kinase 9 (Homo sapiens) (UniProt P80192+P40337). The experiment in a line: PROTAC activity at VHL/MLK1 in human MDA-MB-468 cells assessed as protein degradation at 1 uM incubated for 24 hrs by immunoblot analysis. It is filed as cell-based. The essentials: as §1
For experiment [5], the target named is T2, von Hippel-Lindau disease tumor suppressor/Mitogen-activated protein kinase kinase kinase 11. Briefly: PROTAC activity at VHL/MLK3 in human MDA-MB-468 cells assessed as protein degradation measured after 4 to 48 hrs by Western blot analysis. The class given is cell-based. Particulars: dose 1.0 µM, time 4-48 hrs. The essentials:
(§3)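 MCF-7 and MDA-MB-468 cells were seeded at 100 000/well and treated with 1 μM PROTAC for 4–48 h, with DMSO as control. MLK3 was quantified by immunoblot as percent remaining, and t1/2 of degradation was derived from the time course.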

Experiment [6] shares this target. Briefly: PROTAC activity at VHL/MLK3 in human MDA-MB-468 cells assessed as protein degradation at 1 uM by Western blot analysis. The class given is cell-based. As to conditions: time 4-48 hrs, TDE = time-dependent effect.
Experiment [7] in a line: PROTAC activity at IAP/MLK1 in human MCF7 cells assessed as protein degradation at 1 uM incubated for 24 hrs by immunoblot analysis.
The subject of experiment [8] is MDA-MB-468. Briefly: Growth inhibition of human MDA-MB-468 cell spheroids in low-attachment surface at 1 uM incubated for 10 days. It is filed as functional, cell-based. Particulars: time 10.0 day. The essentials:
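Cells grown 10 days in low-attachment surface plates in medium containing 1 μM PROTAC or DMSO; spheroid growth assessed.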

Experiment [9] addresses T2, von Hippel-Lindau disease tumor suppressor/Mitogen-activated protein kinase kinase kinase 11. Briefly: PROTAC activity at VHL/MLK3 in human MCF7 cells assessed as protein degradation at 1 uM by Western blot analysis. As to conditions: time 4-48 hrs, TDE = time-dependent effect. The class given is cell-based.
The test system of experiment [10] is MDA-MB-468. The experiment in a line: Inhibition of colony formation in human MDA-MB-468 cells harboring siMLK3 by crystal violet staining based analysis. The class given is functional, cell-based. The method, boiled down:
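MCF-7 or MDA-MB-468 seeded at 10 000 cells/well, transfected next day with MAP3K11 SMARTpool siRNA or nontargeting control siRNA; crystal violet staining 7 days after transfection. Knockdown confirmed by immunoblot.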

Experiment [11] addresses T3, von Hippel-Lindau disease tumor suppressor/Mitogen-activated protein kinase kinase kinase 10 (Homo sapiens) (UniProt Q02779+P40337). Briefly: PROTAC activity at VHL/MLK2 in human MCF7 cells assessed as protein degradation at 1 uM incubated for 24 hrs by immunoblot analysis. The class given is cell-based. The method, boiled down:
as §1

In experiment [12] the target is T2, von Hippel-Lindau disease tumor suppressor/Mitogen-activated protein kinase kinase kinase 11. Briefly: PROTAC activity at VHL/MLK3 in human MCF7 cells assessed as protein degradation at 1 uM measured after 24 hrs by immunoblot analysis.
In experiment [13] the target is T3, von Hippel-Lindau disease tumor suppressor/Mitogen-activated protein kinase kinase kinase 10 (Homo sapiens). Briefly: PROTAC activity at VHL/DOX-inducible MLK2 (unknown origin) overexpressed in human A-375 cells assessed as protein degradation at 0.1 to 5 uM incubated for 24 hrs by immunoblot analysis. It is filed as cell-based. Particulars: dose 0.1-5 µM. The method, boiled down:
as §2

Experiment [14] addresses T2, von Hippel-Lindau disease tumor suppressor/Mitogen-activated protein kinase kinase kinase 11. Briefly: PROTAC activity at VHL/MLK3 in human MCF7 cells assessed as half life of protein degradation at 1 uM by Western blot analysis. It is filed as cell-based. The essentials:
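Endogenous MLK3: cells seeded at 100 000/well, treated next day with 1 μM PROTAC for 4–48 h, DMSO control; immunoblot with GAPDH or β-actin loading control. Remaining MLK3 quantified over time and t1/2 derived.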

The test system of experiment [15] is MDA-MB-468. Briefly: Effect on ERK pathway in human MDA-MB-468 cells at 1 uM measured after 24 hrs by immunoblot analysis. The class given is functional, cell-based.
Experiment [16] deals with T2, von Hippel-Lindau disease tumor suppressor/Mitogen-activated protein kinase kinase kinase 11. The experiment in a line: PROTAC activity at VHL/MLK3 in human MCF7 cells assessed as protein degradation measured after 4 to 48 hrs by Western blot analysis. The class given is cell-based. Particulars: dose 1.0 µM, time 4-48 hrs. The method, boiled down:
as §3

Experiment [17] has the same target. Briefly: PROTAC activity at VHL/MLK3 in human MDA-MB-468 cells assessed as protein degradation at 1 uM measured after 24 hrs by immunoblot analysis.

The source made the active and inactive calls. The rule behind the calls is not given here.

T2 sequence (P40337 whole entry, looked up): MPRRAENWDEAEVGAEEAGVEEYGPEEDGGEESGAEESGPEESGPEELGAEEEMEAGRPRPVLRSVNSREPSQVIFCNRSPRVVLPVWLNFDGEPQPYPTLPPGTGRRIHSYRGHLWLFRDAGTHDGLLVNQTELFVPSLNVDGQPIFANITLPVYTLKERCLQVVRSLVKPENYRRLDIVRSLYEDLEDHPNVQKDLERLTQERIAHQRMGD
T2 sequence (Q16584 whole entry, looked up): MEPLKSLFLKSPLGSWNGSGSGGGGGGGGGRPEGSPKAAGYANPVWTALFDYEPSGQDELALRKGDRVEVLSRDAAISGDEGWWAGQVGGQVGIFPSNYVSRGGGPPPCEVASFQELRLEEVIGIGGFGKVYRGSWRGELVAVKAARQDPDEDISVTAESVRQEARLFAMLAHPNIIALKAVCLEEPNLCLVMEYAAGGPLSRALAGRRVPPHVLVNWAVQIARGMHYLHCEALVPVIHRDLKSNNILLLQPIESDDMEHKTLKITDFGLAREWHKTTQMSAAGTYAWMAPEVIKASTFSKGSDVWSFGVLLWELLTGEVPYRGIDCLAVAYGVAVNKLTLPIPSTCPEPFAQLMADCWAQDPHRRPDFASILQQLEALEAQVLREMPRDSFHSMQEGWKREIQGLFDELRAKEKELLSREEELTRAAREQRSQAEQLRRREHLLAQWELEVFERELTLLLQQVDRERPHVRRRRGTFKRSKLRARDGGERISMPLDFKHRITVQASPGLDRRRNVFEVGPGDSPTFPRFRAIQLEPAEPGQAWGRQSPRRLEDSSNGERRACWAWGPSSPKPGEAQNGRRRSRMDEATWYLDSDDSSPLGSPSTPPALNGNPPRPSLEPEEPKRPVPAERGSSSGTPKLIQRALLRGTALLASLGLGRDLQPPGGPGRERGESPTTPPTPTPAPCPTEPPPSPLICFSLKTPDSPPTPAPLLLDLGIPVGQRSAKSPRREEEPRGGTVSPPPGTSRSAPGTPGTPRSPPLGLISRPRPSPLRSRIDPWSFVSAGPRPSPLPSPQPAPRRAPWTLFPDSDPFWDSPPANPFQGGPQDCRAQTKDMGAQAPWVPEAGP
T3 sequence (P40337 whole entry, looked up): as the sequence (P40337 whole entry, looked up) above
T3 sequence (Q02779 whole entry, looked up): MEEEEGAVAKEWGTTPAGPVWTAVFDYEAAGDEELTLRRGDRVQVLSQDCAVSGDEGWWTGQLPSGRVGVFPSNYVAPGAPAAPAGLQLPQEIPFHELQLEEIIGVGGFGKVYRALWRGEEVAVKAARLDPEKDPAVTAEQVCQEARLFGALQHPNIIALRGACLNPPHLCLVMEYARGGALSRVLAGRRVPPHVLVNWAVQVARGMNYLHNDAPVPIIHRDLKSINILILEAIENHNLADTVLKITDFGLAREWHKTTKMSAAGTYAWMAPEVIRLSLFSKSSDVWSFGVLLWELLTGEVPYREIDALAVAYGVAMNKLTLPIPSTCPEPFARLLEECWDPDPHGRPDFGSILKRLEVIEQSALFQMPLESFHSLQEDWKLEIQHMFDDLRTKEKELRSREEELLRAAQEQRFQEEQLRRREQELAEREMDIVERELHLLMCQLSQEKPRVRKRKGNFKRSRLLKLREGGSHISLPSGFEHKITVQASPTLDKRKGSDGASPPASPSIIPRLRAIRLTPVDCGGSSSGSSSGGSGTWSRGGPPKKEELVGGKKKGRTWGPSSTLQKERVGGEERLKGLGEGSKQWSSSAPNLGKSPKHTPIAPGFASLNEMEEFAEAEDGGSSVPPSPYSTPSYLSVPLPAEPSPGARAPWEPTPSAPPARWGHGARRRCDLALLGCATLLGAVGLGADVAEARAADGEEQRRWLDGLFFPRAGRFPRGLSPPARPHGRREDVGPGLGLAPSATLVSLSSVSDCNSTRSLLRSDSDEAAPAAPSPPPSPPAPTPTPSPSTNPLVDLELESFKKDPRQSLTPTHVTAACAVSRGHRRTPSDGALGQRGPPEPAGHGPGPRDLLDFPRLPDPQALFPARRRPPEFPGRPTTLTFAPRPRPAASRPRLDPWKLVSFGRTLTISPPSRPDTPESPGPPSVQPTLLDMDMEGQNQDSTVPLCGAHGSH
T1 sequence (P40337 whole entry, looked up): as the sequence (P40337 whole entry, looked up) above
T1 sequence (Q5TCX8 whole entry, looked up): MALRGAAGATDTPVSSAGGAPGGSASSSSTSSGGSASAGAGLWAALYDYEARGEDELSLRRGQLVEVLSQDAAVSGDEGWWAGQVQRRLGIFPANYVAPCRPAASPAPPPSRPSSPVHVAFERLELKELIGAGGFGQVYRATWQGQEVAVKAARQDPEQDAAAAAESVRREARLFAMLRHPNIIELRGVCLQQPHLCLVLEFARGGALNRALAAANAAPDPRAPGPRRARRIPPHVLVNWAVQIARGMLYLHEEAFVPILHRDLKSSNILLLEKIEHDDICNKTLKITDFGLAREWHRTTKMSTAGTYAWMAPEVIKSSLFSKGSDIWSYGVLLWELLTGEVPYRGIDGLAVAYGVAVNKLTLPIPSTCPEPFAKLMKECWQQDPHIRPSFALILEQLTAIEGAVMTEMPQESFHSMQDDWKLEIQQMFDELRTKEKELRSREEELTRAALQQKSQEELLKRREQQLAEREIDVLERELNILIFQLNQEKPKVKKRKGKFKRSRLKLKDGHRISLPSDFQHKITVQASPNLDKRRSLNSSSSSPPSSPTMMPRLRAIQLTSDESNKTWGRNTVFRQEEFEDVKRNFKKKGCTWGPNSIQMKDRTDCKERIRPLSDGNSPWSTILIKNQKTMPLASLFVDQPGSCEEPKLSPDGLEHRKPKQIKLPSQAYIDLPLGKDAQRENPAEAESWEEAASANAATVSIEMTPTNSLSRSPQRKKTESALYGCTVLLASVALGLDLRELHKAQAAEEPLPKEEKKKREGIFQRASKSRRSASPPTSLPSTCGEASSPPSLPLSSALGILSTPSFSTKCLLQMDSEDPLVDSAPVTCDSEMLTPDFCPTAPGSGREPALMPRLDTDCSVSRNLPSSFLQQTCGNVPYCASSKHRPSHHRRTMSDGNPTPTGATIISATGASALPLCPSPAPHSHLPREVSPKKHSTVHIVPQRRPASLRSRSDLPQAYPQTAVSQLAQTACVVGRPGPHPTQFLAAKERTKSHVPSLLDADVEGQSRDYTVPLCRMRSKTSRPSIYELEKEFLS
von Hippel-Lindau disease tumor suppressor/Mitogen-activated protein kinase kinase kinase 9 (Homo sapiens), sequence (P40337 whole entry, looked up): as the sequence (P40337 whole entry, looked up) above
von Hippel-Lindau disease tumor suppressor/Mitogen-activated protein kinase kinase kinase 9 (Homo sapiens), sequence (P80192 whole entry, looked up): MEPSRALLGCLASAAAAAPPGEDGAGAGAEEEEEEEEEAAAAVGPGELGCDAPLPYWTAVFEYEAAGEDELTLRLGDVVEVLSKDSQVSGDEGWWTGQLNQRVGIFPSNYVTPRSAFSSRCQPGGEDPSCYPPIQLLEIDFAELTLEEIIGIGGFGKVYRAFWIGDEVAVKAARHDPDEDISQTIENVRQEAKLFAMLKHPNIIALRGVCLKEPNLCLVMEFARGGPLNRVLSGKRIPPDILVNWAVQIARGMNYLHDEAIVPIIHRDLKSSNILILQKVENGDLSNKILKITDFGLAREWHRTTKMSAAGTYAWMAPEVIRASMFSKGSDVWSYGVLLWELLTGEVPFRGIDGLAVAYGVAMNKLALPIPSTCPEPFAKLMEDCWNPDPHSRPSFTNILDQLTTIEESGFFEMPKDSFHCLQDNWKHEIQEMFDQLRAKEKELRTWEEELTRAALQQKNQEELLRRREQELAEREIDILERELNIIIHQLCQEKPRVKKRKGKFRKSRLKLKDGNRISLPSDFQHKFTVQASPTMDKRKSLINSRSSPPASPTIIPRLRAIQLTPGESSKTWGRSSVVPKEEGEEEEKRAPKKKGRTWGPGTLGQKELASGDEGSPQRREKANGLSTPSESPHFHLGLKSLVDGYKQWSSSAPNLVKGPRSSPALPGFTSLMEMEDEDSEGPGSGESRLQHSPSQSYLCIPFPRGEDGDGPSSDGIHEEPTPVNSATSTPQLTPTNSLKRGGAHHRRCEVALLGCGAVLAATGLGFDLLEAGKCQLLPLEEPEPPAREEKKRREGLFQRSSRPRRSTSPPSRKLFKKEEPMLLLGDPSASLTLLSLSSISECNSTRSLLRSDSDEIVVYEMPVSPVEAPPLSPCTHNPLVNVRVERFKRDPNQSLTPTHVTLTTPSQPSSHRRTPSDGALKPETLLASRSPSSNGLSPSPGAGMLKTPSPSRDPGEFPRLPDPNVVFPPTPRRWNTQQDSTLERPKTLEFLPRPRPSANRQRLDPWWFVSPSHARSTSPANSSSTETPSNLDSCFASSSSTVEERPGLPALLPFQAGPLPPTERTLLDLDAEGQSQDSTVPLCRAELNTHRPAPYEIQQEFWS

Turning to `CCSCc1ccc2c(c1)c1c3c(c4c5cc(CSCC)ccc5n5c4c1n2[C@H]1C[C@](O)(C(=O)NCCOCCOCCOCC(=O)N[C@H](C(=O)N2C[C@H](O)C[C@H]2C(=O)N[C@@H](C)c2ccc(-c4scnc4C)cc2)C(C)(C)C)[C@]5(C)O1)CNC3=O`, the result in experiment [1], in experiment [2], in experiment [4], in experiment [7], in experiment [11] and in [13] was inactive. For the same compound, the result in the experiment with MDA-MB-468 [15] was inactive. Also, the result in experiment [3], in experiment [12] and in [17] was Active. Also, the Activity result in experiment [5] is “Dose-Dependent Effect”; in experiment [6], “Tde”; in [9], “Tde”; in experiment [16] it was “Dose-Dependent Effect”. Also, the “growth inhibition (GI)” value with MDA-MB-468 [8] was “Active”. Also, the inhibition result with MDA-MB-468 [10] is “Active”. The T1/2 in experiment [14] turned out to be 2.5 h.

For the origin of these results see ChEMBL document CHEMBL5579886, “Selective Degradation of MLK3 by a Novel CEP1347-VHL-02 PROTAC Compound Limits the Oncogenic Potential of TNBC” (J Med Chem, 2024).
